From PubChem BioAssay
Many of the other results were omitted from the sample, so hits are more common in it than they were.
INS-1E ATP HTS: INS-1E beta cell protection from cytokine death. protection from cytokine-induced ATP loss, % at 10 µM. INS-1E cytokine-induced death, ATP luminescence, 48 h; normalised: neutral wells 0, positive control 100. 20,000 tested, 0.1% active;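 active means mean replicate protection from cytokine-induced ATP loss at least 50% and at least 75% of replicates each reaching 50%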
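Test system: INS-1E rat cells | Quantity: 8000 cells per well | Medium: Phenol-red-free RPMI with 5% fetal bovine serum | Reagent: Cytokine cocktail of IFN-γ, TNF-α and IL-1β | Doses: One compound concentration, pin transfer | Timing: 48 h co-treatment, 10 min post-lysis read | Technique: Luminescent ATP assay (CellTiter-Glo)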
T cruzi HTS: inhibitors of intracellular Trypanosoma cruzi | activity score (inhibition), % at 5.01 µM | AID 651903 | intracellular Trypanosoma cruzi in host cells, plate reader | 22,000 tested, 4.9% active; in the data active means activity score above about 55%;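 further: parasites and compound incubated about four days before reading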
A1 apoptosis 2: blocks A1, raising caspase activity | MEF A1-2A-BIM cells, caspase-Glo luminescence, 3 h; percent of clofoctol response, DMSO zero | caspase activation, % (test concentration not listed) | 24,000 tested, under 10 active | AID 2465; in the data active means caspase activation above about 5.9%
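System: mouse embryonic fibroblasts co-expressing A1 and BIM (A1-2A-BIM), primed for A1 dependence; amount: 2500 cells/well; doses: 50 nL pinned compound; schedule: cells settled overnight, compound exposure 3 h at 37 °C, 5% CO2; detection: Caspase-Glo 3/7 luminescence, 1 h at room temperature; read-out: Caspase-3/7 activation, seen as rise in luminescence signal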
Each line names hits and unclear results; the compound was inactive in the other large screens.

O=C(CCCCC(=O)N/N=C/c1ccccc1[N+](=O)[O-])NO	none
COc1ccc2nc(Cl)nc(NC3CCCCC3)c2c1	none (no result: INS-1E ATP HTS, T cruzi HTS)
C[C@H](CO)N1C[C@H](C)[C@@H](CN(C)Cc2ccc(-c3ccccc3)cc2)Oc2c(NC(=O)c3ccc(-c4nccs4)cc3)cccc2C1=O	T cruzi HTS 81 (no result: A1 apoptosis 2)
CC(/C=C/C(=O)NO)=C\c1cccc(OC[C@@H]2[C@H]3C[C@H]4c5[nH]c6ccccc6c5CCN4C[C@@H]3CC[C@@H]2O)c1	none (no result: INS-1E ATP HTS, T cruzi HTS)
C[C@@H]1CN([C@@H](C)CO)C(=O)c2cccc(NC(=O)NC3CCCCC3)c2O[C@@H]1CN(C)Cc1ccc(Cl)c(Cl)c1	none
C[C@H](CO)N1C[C@H](C)[C@@H](CN(C)Cc2ccc(Oc3ccccc3)cc2)Oc2c(NC(=O)c3ccc(-c4nccs4)cc3)cccc2C1=O	T cruzi HTS 67
C[C@@H]1CN([C@@H](C)CO)C(=O)c2cccc(NC(=O)NC3CCCCC3)c2O[C@H]1CN(C)Cc1ccc(Cl)c(Cl)c1	T cruzi HTS 62.4 (no result: A1 apoptosis 2)
C[C@H]1CN([C@@H](C)CO)C(=O)c2cccc(NC(=O)c3ccncc3)c2O[C@H]1CN(C)Cc1ccc(C(F)(F)F)cc1	T cruzi HTS 83.7
C[C@H]1CN([C@@H](C)CO)C(=O)Cc2cc(NC(=O)C3CCCCC3)ccc2O[C@@H]1CN(C)Cc1ccc(-c2ccccc2)cc1	T cruzi HTS 60.1 (no result: A1 apoptosis 2)
C[C@@H]1CN([C@@H](C)CO)C(=O)c2cccc(NC(=O)c3ccncc3)c2O[C@@H]1CN(C)Cc1ccc(Oc2ccccc2)cc1	T cruzi HTS 78
O=C(NO)c1cccc(C(=O)N/N=C/c2cccc(B(O)O)c2)c1	none
Cc1ccsc1/C=N/NC(=O)c1cccc(C(=O)NO)c1	none
C[C@@H]1CCCCO[C@@H](CN(C)Cc2ccccc2)[C@H](C)CN([C@@H](C)CO)C(=O)c2cc(NC(=O)Nc3cccc4ccccc34)ccc2O1	none (no result: INS-1E ATP HTS, T cruzi HTS)
C[C@H](CO)N1C[C@H](C)[C@H](CN(C)C(=O)Nc2cccc3ccccc23)Oc2ncc(C#Cc3cccc(F)c3)cc2C1=O	T cruzi HTS 66 (no result: INS-1E ATP HTS, A1 apoptosis 2)
Cc1ccc(S(=O)(=O)N(C)C[C@H]2Oc3c(NC(=O)c4nc5ccccc5s4)cccc3C(=O)N([C@H](C)CO)C[C@H]2C)cc1	none (no result: A1 apoptosis 2)
C[C@@H]1CN([C@H](C)CO)C(=O)c2cc(NC(=O)Nc3ccc(C(F)(F)F)cc3)ccc2O[C@H]1CN(C)Cc1ccc(-c2ccccc2)cc1	T cruzi HTS 85.9
COC(=O)C(CC#Cc1ccc2c(c1)[C@]1(C(=O)N2)[C@H](C(=O)N2CCCCCCC2)[C@H]2C(=O)O[C@H](c3ccccc3)[C@H](c3ccccc3)N2[C@@H]1c1ccc(O)cc1)C(=O)OC	none (no result: INS-1E ATP HTS, T cruzi HTS)
C[C@H](CO)N1C[C@H](C)[C@H](CN(C)Cc2ccc3c(c2)OCO3)Oc2c(NC(=O)c3ccncc3)cccc2C1=O	T cruzi HTS 64
Cc1noc(C)c1S(=O)(=O)Nc1ccc2c(c1)C(=O)N([C@H](C)CO)C[C@H](C)[C@H](CN(C)Cc1ccc(C(=O)Nc3ccccc3N)cc1)O2	T cruzi HTS 79 (no result: A1 apoptosis 2)
C[C@@H]1CN([C@H](C)CO)C(=O)c2cccc(NS(=O)(=O)c3ccc(F)cc3)c2O[C@@H]1CN(C)S(=O)(=O)c1ccc(F)cc1	none
Cc1cc(C(=O)Nc2cccc3c2O[C@H](CN(C)Cc2ccc(C(=O)Nc4ccccc4N)cc2)[C@H](C)CN([C@H](C)CO)C3=O)n(C)n1	T cruzi HTS 63
C=CCOc1ccccc1/C=N/NC(=O)c1ccccc1O	none
C[C@@H]1CN([C@@H](C)CO)C(=O)c2cccc(NC(=O)Nc3ccc(C(F)(F)F)cc3)c2O[C@@H]1CN(C)Cc1ccc2c(c1)OCO2	T cruzi HTS 60.8
Cc1noc(C)c1S(=O)(=O)Nc1ccc2c(c1)CC(=O)N([C@@H](C)CO)C[C@@H](C)[C@H](CN(C)Cc1ccc(Cl)c(Cl)c1)O2	none (no result: INS-1E ATP HTS, T cruzi HTS)
COc1ccc([Si](C)(C)[C@H]2[C@H](CCn3cc([C@H](O)c4ccccc4)nn3)O[C@@]3(C(=O)N(Cc4ccc(N5CCOC5=O)cc4)c4ccccc43)[C@@H]2C)cc1	none (no result: INS-1E ATP HTS, T cruzi HTS)
COC(=O)CCCCCCC(=O)N/N=C/c1cccc(NC(=O)OC(C)(C)C)c1	none
C[C@H](CO)N1C[C@H](C)[C@@H](CN(C)Cc2ccc(Oc3ccccc3)cc2)Oc2c(NC(=O)CCCCCC(=O)Nc3ccccc3N)cccc2C1=O	none (no result: INS-1E ATP HTS, T cruzi HTS)
COC(=O)CCCCCCC(=O)N/N=C/c1cc(Cl)cc(Cl)c1O	none (no result: A1 apoptosis 2)
O=C(NO)c1cccc(C(=O)N/N=C/c2ccccc2OCCO)c1	none
COc1cc(Br)c(/C=N/NC(=O)c2ccc(C(=O)NO)cc2)cc1OC	none (no result: INS-1E ATP HTS, T cruzi HTS)
Cc1ccc(S(=O)(=O)N(c2cccc(N=[N+]=[N-])c2)S(=O)(=O)c2ccc(C)cc2)cc1	none (no result: INS-1E ATP HTS, T cruzi HTS)
COc1cc(/C=N/NC(=O)c2ccccc2O)c([N+](=O)[O-])cc1OC	none
C[C@@H]1CN([C@@H](C)CO)C(=O)c2cccc(NC(=O)c3cnccn3)c2O[C@H]1CN(C)Cc1ccc(Oc2ccccc2)cc1	none (no result: A1 apoptosis 2)
O=C(CCCCC(=O)N/N=C/c1cccnc1Br)NO	none (no result: INS-1E ATP HTS, T cruzi HTS)
C[C@H](CO)N1C[C@H](C)[C@H](CN(C)CC2CC2)Oc2c(NC(=O)Nc3ccc(C(F)(F)F)cc3)cccc2C1=O	T cruzi HTS 82
C[C@@H]1CN([C@H](C)CO)C(=O)c2cccc(NC(=O)Nc3ccc(C(F)(F)F)cc3)c2O[C@H]1CN(C)C(=O)Nc1ccc(C(F)(F)F)cc1	T cruzi HTS 75.2
C[C@@H]1CN([C@H](C)CO)C(=O)c2cccc(NC(=O)c3cnccn3)c2O[C@@H]1CN(C)Cc1ccc(Cl)c(Cl)c1	none
C[C@H]1CN([C@@H](C)CO)C(=O)c2cccc(NC(=O)Nc3ccc(F)cc3)c2O[C@@H]1CN(C)C(=O)Nc1ccc(C(F)(F)F)cc1	none
Cc1noc(C)c1S(=O)(=O)Nc1ccc2c(c1)C(=O)N([C@@H](C)CO)C[C@H](C)[C@@H](CN(C)Cc1ccc(C(=O)Nc3ccccc3N)cc1)O2	none
C[C@H](CO)N1C[C@H](C)[C@@H](CN(C)CC2CCCCC2)Oc2ccc(NS(=O)(=O)c3ccc(Cl)cc3)cc2CC1=O	none (no result: INS-1E ATP HTS, T cruzi HTS)
NC(=O)NCC#Cc1ccc2c(c1)[C@]1(C(=O)N2)[C@H](C(=O)N2CCCCCCC2)[C@H]2C(=O)O[C@H](c3ccccc3)[C@H](c3ccccc3)N2[C@@H]1c1ccccc1OCCO	none (no result: INS-1E ATP HTS, T cruzi HTS)
CC(C)NC(=O)Nc1ccc2c(c1)CC(=O)N([C@@H](C)CO)C[C@@H](C)[C@@H](CN(C)C(=O)Nc1ccccc1)O2	none
CO[C@H]1O[C@H](CO)[C@@H](OC(=O)Nc2ccc3c(c2)OCO3)[C@H](OC(=O)Nc2ccccc2)[C@@H]1OC(=O)Nc1ccccc1	none (no result: INS-1E ATP HTS, T cruzi HTS)
COc1ccc(NC(=O)Nc2cccc3c2O[C@@H](CN(C)Cc2ccc(Cl)c(Cl)c2)[C@@H](C)CN([C@H](C)CO)C3=O)cc1	T cruzi HTS 59 (no result: A1 apoptosis 2)
O=C(N/N=C/c1cccc(O)c1O)c1ccccn1	none (no result: A1 apoptosis 2)
Cc1nc(S(=O)(=O)NC[C@@H]2CCCN(Cc3cccc(OCCO)c3)C2)cn1C	none (no result: INS-1E ATP HTS, T cruzi HTS)
C[C@@H]1CN([C@@H](C)CO)C(=O)Cc2cc(NC(=O)C3CC3)ccc2O[C@H]1CN(C)Cc1ccc(-c2ccccc2)cc1	none (no result: INS-1E ATP HTS, T cruzi HTS)
